In the library only some 1.4% were active in any assay of this set; here they are far more common.
A3G deaminase = APOBEC3G DNA deaminase inhibitors, primary screen, biochemical, fluorescence, single-stranded DNA substrate, uHTS | DNA dC->dU-editing enzyme APOBEC-3G (Homo sapiens), Q9HC16 | recombinant A3G, ssDNA deamination FAM/TAMRA fluorescence | inhibition, % at 20 µM | 0.28% of 330,000 active | AID 493012, 2011;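 active = inhibition of at least 40% at 20 µM, with no more than 30% in the related APOBEC3A deaminase screen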
Target sequence (Q9HC16 whole entry, looked up): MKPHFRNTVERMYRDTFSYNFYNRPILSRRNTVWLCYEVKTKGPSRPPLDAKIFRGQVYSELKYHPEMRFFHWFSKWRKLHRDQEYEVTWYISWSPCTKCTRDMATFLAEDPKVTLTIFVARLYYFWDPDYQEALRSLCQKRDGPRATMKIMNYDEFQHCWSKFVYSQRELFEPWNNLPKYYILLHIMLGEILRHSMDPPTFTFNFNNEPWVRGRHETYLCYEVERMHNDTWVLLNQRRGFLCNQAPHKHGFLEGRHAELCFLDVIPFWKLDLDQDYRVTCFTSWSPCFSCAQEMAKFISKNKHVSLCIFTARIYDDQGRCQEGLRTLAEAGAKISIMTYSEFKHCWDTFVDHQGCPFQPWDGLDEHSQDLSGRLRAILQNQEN
PfGluPho inh = PfG6PD enzyme inhibitors, primary screen, biochemical, fluorescence intensity, uHTS; PfGluPho enzyme, NADPH resazurin-diaphorase fluorescence; inhibition, % at 20 µM; 0.78% of 350,000 active; AID 504690, 2011;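 active = inhibition reaching at least a set limit at 20 µM in the primary screen, cut at about 59% in these data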
HKDC1 inh = HKDC1 hexokinase inhibitors, primary screen, biochemical, fluorescence, uHTS; Q2TB90; recombinant HKDC1, G6PDH/diaphorase resazurin coupled fluorescence; inhibition, % at 20 µM; 0.16% of 340,000 active; AID 493160, 2011;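 active = inhibition above about 35% when tested at 20 µM, limit read from the data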
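test system = in-house recombinant HK5 (HKDC1) enzyme | amount = HKDC1 at 5 µg/mL | control set = DMSO-enzyme wells negative, buffer-substituted wells positive | compound = one dose of 20 µM, 1% DMSO | schedule = reaction time 90 min, room temperature, protected from light | technique = resorufin fluorescence at 613 nm | reagent = glucose with 1 mM ATP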
A3A deaminase = APOBEC3A ssDNA deaminase inhibitors, primary screen, selectivity assay for APOBEC3G inhibitor project, biochemical, FAM/TAMRA oligo cleavage fluorescence | DNA dC->dU-editing enzyme APOBEC-3A (Homo sapiens), P31941 | recombinant A3A, FAM/TAMRA ssDNA deamination fluorescence | 0.41% of 330,000 active | inhibition, % at 20 µM;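 active = at least 40% inhibition at 20 µM here, with at most 30% in a related deaminase screen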
Target sequence (P31941 whole entry, looked up): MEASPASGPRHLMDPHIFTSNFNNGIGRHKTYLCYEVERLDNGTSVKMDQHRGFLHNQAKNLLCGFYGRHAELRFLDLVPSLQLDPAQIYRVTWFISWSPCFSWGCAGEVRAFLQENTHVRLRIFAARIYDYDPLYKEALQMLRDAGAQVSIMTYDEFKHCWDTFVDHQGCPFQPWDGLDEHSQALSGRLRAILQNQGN
hiPSC survival = enhancers of single-cell hiPSC survival, primary screen, ATPlite luminescence | 100% = ROCK inhibitor wells, 0% = DMSO | survival enhancement, % at 20 µM | 0.044% of 360,000 active | AID 602274, 2012; in the data active = survival enhancement above about 18%;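 also: cells exposed to compounds for 16 hours before the ATP read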
PfGluPho conf = PfG6PD inhibitors, hit retest, confirmation, biochemical, fluorescence intensity, single concentration | 34% of 2,400 active | shares compounds with PfGluPho inh | recombinant PfGluPho, NADPH-diaphorase-resazurin fluorescence | AID 504753, 2011 | inhibition, % at 20 µM;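 active = inhibition of at least 50% at 20 µM in any single replicate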
Diaph ctr 10uM = diaphorase inhibitors and chemical oxidizers, confirmation, counter-screen for P. falciparum G6PD inhibitor project, biochemical, fluorescence intensity, 10 µM NADPH; shares compounds with PfGluPho inh; diaphorase-coupled resazurin reduction, NADPH 10 uM; inhibition, % at 20 µM; 39% of 820 active; AID 504862, 2011;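 active = average inhibition reaching 50% or more with the compound at 20 µM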;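 also: resorufin red fluorescence formed as diaphorase reduces resazurin using NADPH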
Diaph ctr 30uM = diaphorase inhibitors and chemical oxidizers, confirmation, counter-screen for P. falciparum G6PD inhibitor project, biochemical, fluorescence intensity, 30 µM NADPH. shares compounds with PfGluPho inh. Diaphorase/resazurin coupled assay, resorufin fluorescence. inhibition, % at 20 µM. 29% of 820 active. AID 504863, 2011;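 active = inhibition averaging 50% or more, tested at 20 µM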
A number is an active result; n = inactive; x = not tested or not shown.

SMILES | A3G deaminase | PfGluPho inh | HKDC1 inh | A3A deaminase | hiPSC survival | PfGluPho conf | others
O=C(N/N=C/c1cccc(Oc2ccccc2)c1)c1ccccc1Br | n | 89.4 | n | n | n | n
Cc1ccc(/C=C/C(=O)N2CC(C)CC(C)C2)o1 (stereo not drawn) | n | 72 | n | n | n | n
Cc1nn(C)c(Sc2ccccc2N)c1[N+](=O)[O-] | n | 64 | n | n | n | n
N#CC1C(=N)Cc2ccccc2-c2ccccc21 (stereo not drawn) | x | n | n | x | n | x
CC1CC(C)CN(CCCNC(=O)CN2C(=O)c3cccnc3Oc3ccc(Cl)cc32)C1 (stereo not drawn) | n | n | n | n | n | x
CC(C)NC(=O)N(C)C[C@@H]1Oc2ccc(NC(=O)CCN3CCOCC3)cc2CC(=O)N([C@@H](C)CO)C[C@@H]1C | n | n | n | n | n | x
CCOC(=O)CC(NC(=O)CCS(=O)(=O)c1ccc2c(c1)n(C)c(=O)c(=O)n2C)c1ccc(C)cc1 (stereo not drawn) | n | n | n | n | n | x
O=C(COC(=O)CN1C(=O)c2ccccc2C1=O)NC1CCCCC1 | n | n | n | n | n | x
CCN1CCN(C(=S)c2ccc(O)cc2)CC1 | n | 70.5 | n | n | n | 52.8 | Diaph ctr 10uM=n;Diaph ctr 30uM=n
CN1c2ccccc2N(C)C1(C)c1ccccc1 | x | 64 | n | x | n | n
CC(C)c1ccc(N=C2N=C(N)c3ccccc32)cc1 | n | 59 | n | n | n | n
C=CCn1c(SCC(=O)Nc2ccccc2OC)nnc1-c1ccccn1 | n | n | n | n | n | x
Cc1ccc(N(CC(=O)N/N=C/c2cccs2)S(C)(=O)=O)cc1Cl | n | 106 | n | n | n | 75 | Diaph ctr 10uM=70;Diaph ctr 30uM=65
Cc1ccccc1-c1cc2nc(NCc3cccnc3)n(C)c(=O)c2s1 | x | x | x | x | n | x
CCC(C)CCN1C(Nc2ccccc2)=NC[C@@H]1C (stereo partly drawn) | n | n | n | n | n | x
CN1CCc2cccc3c2C1Cc1ccc(O)c(O)c1-3 (stereo not drawn) | n | 64 | n | n | n | n
Cc1ccc(OCC(=O)NCCN2CCOCC2)cc1C | n | n | n | n | n | x
CN(C)c1ccc(C(=S)N2CCN(Cc3ccccc3)CC2)cc1 | n | 69.2 | n | n | n | n
CCCS(=O)(=O)NC(=O)C1(C)CCN(C(=O)c2ccc(F)c(C)c2)C1 (stereo not drawn) | x | x | x | x | n | x
CC1=CC(C)(C)Nc2ccc(OC(=O)CN3C(=O)CCC3=O)cc21 | n | 62 | n | n | n | 52 | Diaph ctr 10uM=n;Diaph ctr 30uM=n
CCOC(=O)c1c(C)n(-c2ccc(C)cc2)c2c(C(C(C)=O)C(=O)O)c(Br)c(O)c(O)c12 (stereo not drawn) | n | 105 | n | n | n | 101 | Diaph ctr 10uM=n;Diaph ctr 30uM=n
COc1ccc(-c2c3c(cc4ncn(Cc5ccccc5)c24)COC3=O)cc1 | n | n | n | n | n | x
COc1ccc(/C=C/C(=O)OCC(=O)N2c3ccccc3CC2C)c(OC)c1 (stereo not drawn) | x | n | x | x | n | x
Cc1ccc(CN2CCN(/N=C/c3ccccc3)CC2)cc1 | n | n | n | n | n | x
C#CCOCCOCCOCCNc1nc(N2CCN(C(=O)[C@H](CCCCN)n3cc([C@@H](N)C(C)CC)nn3)CC2)nc(N2CCN(C(=O)[C@H](Cc3cc4ccccc4[nH]3)n3cc([C@@H](N)C(C)CC)nn3)CC2)n1 (stereo partly drawn) | n | 61.2 | n | n | n | n
SMILES | A3G deaminase | PfGluPho inh | HKDC1 inh | A3A deaminase | hiPSC survival | PfGluPho conf | others
O=C(/C=C/c1ccco1)N1CCN(S(=O)(=O)/C=C/c2ccccc2)CC1 | n | n | n | n | n | x
CCOc1ccccc1OCc1nn2c(COc3ccccc3)nnc2s1 | n | 69 | n | n | n | n
Cc1cccc(N2CCN(C(=O)c3ccc4c(c3)NC(=O)C(CSCc3ccc(F)cc3)N4)CC2C)c1 (stereo not drawn) | n | x | x | n | x | x
CCC(CC)NC(=O)Cc1ccc(F)cc1 | n | n | n | n | n | x
C=CCc1cccc(/C=N/NC(=O)c2ccccc2OC)c1O | n | 78.9 | n | n | n | n
C/C(=N/NC(=O)CN1CCN(Cc2ccccc2Cl)CC1)c1cccnc1 | n | n | n | n | n | x
CC(C)[C@@H](COc1ccccc1)N1CCN(Cc2ccccc2)CCC1=O | n | n | n | n | n | x
COc1ccc(S(=O)(=O)Nc2ccccc2C(=O)N2CCOCC2)cc1C | n | n | n | n | n | x
Cc1cccc(C)c1NC(=O)CSc1nnc(-c2ccco2)c(-c2ccco2)n1 | n | 63 | n | n | n | n
c1ccc(C2Nc3cccc4cccc(c34)N2)cc1 | n | n | n | n | n | x
CCCc1nnc(NC(=O)c2cccc(OC)c2)s1 | n | 63 | n | n | n | n
COc1ccc(-c2coc3c(C(=O)NCc4ccc(OC)c(OC)c4)cccc23)c(C)c1 | x | x | x | x | n | x
O=C(N/N=C/c1ccccc1C(=O)O)c1ccccc1Br | n | n | n | n | n | x
C=CCn1cccc(C(=O)Nc2ccc(OC)c(OC)c2)c1=O | n | n | n | n | n | x
C#CCOCCOCCOCCNc1nc(N2CCN(C(=O)CCCCCCCCCCNC(=O)[C@H](CCCCN)n3cc(CCO)nn3)CC2)nc(N2CCN(C(=O)CCCCCCCCCCNC(=O)[C@H](CCCCN)n3cc(C[C@@H](C)CC)nn3)CC2)n1 | n | 77.0 | n | n | x | n
O=S(=O)(c1ccc(NC(=S)NCc2ccc(F)cc2)cc1)N1CCOCC1 | n | n | n | n | n | x
CCn1c(SCC(=O)Nc2ccccc2OC)nnc1-c1cnccn1 | n | 78 | n | n | n | 53 | Diaph ctr 10uM=n;Diaph ctr 30uM=n
Cc1cccc(NC(=O)c2nc[nH]c2C(=O)N[C@H](C)CO)c1 | x | n | x | x | n | x
CCn1c(=O)n(CC)c2cc(N3CCCC3)c(NC(=O)c3ccc(F)cc3)cc21 | n | 77.7 | n | n | n | n

From PubChem
